Tests used:
Assay type in all cases: ADME, organism-based
[1] = Biodistribution in NMRI mouse urine at 3.7 MBq/mL, iv after 2 mins by gamma counting; details: in vivo
Procedure, shortened: (§1)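 Male NMRI mice (30-40 g) under isoflurane (1.5-2.5% in oxygen) got 0.1 mL of HPLC-purified tracer diluted with 0.9% NaCl to 3.7 MBq/mL (ethanol ≤10%) via tail vein. Mice were decapitated at 2 or 60 min p.i., and organs, blood and urine were weighed and γ-counted. Values are background-corrected %ID or %ID/g, with blood mass taken as 7% of body mass.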

[2] = Biodistribution in NMRI mouse urine at 3.7 MBq/mL, iv after 60 mins by gamma counting; details: in vivo, 1 h; procedure, shortened: as §1
[3] = test system: Kidney; assay: Biodistribution in NMRI mouse kidney at 3.7 MBq/mL, iv after 2 mins by gamma counting; details: in vivo; procedure, shortened: as §1
[4] = test system: Kidney; assay: Biodistribution in NMRI mouse kidney assessed per gram of tissue at 3.7 MBq/mL, iv after 2 mins by gamma counting; details: in vivo; procedure, shortened: as §1
[5] = test system: Kidney; assay: Biodistribution in NMRI mouse kidney assessed per gram of tissue at 3.7 MBq/mL, iv after 60 mins by gamma counting; details: in vivo, 1 h; procedure, shortened: as §1
[6] = test system: Kidney; assay: Drug level in NMRI mouse kidney assessed as standard uptake value at 3.7 MBq/mL, iv after 2 mins by gamma counting; details: in vivo
Procedure, shortened: (§2)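 Male NMRI mice (30-40 g) were anaesthetised with isoflurane. Each received 0.1 mL of HPLC-purified tracer, diluted in 0.9% NaCl to 3.7 MBq/mL (ethanol ≤10%), via a tail vein. Mice were decapitated at 2 or 60 min. Organs were dissected, weighed and γ-counted with background correction. SUV = (organ cpm/organ weight)/(total recovered counts/body weight). Blood mass was taken as 7% of body mass.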

[7] = test system: Kidney; assay: Drug level in NMRI mouse kidney assessed as standard uptake value at 3.7 MBq/mL, iv after 60 mins by gamma counting; details: in vivo, 1 h; procedure, shortened: as §2
[8] = test system: Liver; assay: Biodistribution in NMRI mouse liver at 3.7 MBq/mL, iv after 2 mins by gamma counting; details: in vivo; procedure, shortened: as §1
[9] = test system: Liver; assay: Biodistribution in NMRI mouse liver at 3.7 MBq/mL, iv after 60 mins by gamma counting; details: in vivo, 1 h; procedure, shortened: as §1
[10] = test system: Liver; assay: Drug level in NMRI mouse liver assessed as standard uptake value at 3.7 MBq/mL, iv after 2 mins by gamma counting; details: in vivo; procedure, shortened: as §2
[11] = Biodistribution in NMRI mouse spleen/pancreas at 3.7 MBq/mL, iv after 2 mins by gamma counting; details: in vivo; procedure, shortened: as §1
[12] = Biodistribution in NMRI mouse spleen/pancreas at 3.7 MBq/mL, iv after 60 mins by gamma counting; details: in vivo, 1 h; procedure, shortened: as §1
[13] = Biodistribution in NMRI mouse spleen/pancreas assessed per gram of tissue at 3.7 MBq/mL, iv after 2 mins by gamma counting; details: in vivo; procedure, shortened: as §1
[14] = Biodistribution in NMRI mouse spleen/pancreas assessed per gram of tissue at 3.7 MBq/mL, iv after 60 mins by gamma counting; details: in vivo, 1 h; procedure, shortened: as §1
[15] = Drug level in NMRI mouse spleen/pancreas assessed as standard uptake value at 3.7 MBq/mL, iv after 60 mins by gamma counting; details: in vivo, 1 h; procedure, shortened: as §2
[16] = test system: Lung; assay: Biodistribution in NMRI mouse lung at 3.7 MBq/mL, iv after 2 mins by gamma counting; details: in vivo; procedure, shortened: as §1
[17] = test system: Lung; assay: Biodistribution in NMRI mouse lung at 3.7 MBq/mL, iv after 60 mins by gamma counting; details: in vivo, 1 h; procedure, shortened: as §1
[18] = test system: Lung; assay: Biodistribution in NMRI mouse lung assessed per gram of tissue at 3.7 MBq/mL, iv after 2 mins by gamma counting; details: in vivo; procedure, shortened: as §1
[19] = test system: Lung; assay: Biodistribution in NMRI mouse lung assessed per gram of tissue at 3.7 MBq/mL, iv after 60 mins by gamma counting; details: in vivo, 1 h; procedure, shortened: as §1
[20] = test system: Lung; assay: Drug level in NMRI mouse lung assessed as standard uptake value at 3.7 MBq/mL, iv after 2 mins by gamma counting; details: in vivo; procedure, shortened: as §2
[21] = test system: Lung; assay: Drug level in NMRI mouse lung assessed as standard uptake value at 3.7 MBq/mL, iv after 60 mins by gamma counting; details: in vivo, 1 h; procedure, shortened: as §2
[22] = test system: Heart; assay: Biodistribution in NMRI mouse heart at 3.7 MBq/mL, iv after 2 mins by gamma counting; details: in vivo; procedure, shortened: as §1
[23] = test system: Heart; assay: Biodistribution in NMRI mouse heart at 3.7 MBq/mL, iv after 60 mins by gamma counting; details: in vivo, 1 h; procedure, shortened: as §1
[24] = test system: Heart; assay: Biodistribution in NMRI mouse heart assessed per gram of tissue at 3.7 MBq/mL, iv after 2 mins by gamma counting; details: in vivo; procedure, shortened: as §1
[25] = test system: Heart; assay: Drug level in NMRI mouse heart assessed as standard uptake value at 3.7 MBq/mL, iv after 2 mins by gamma counting; details: in vivo; procedure, shortened: as §2
[26] = test system: Heart; assay: Drug level in NMRI mouse heart assessed as standard uptake value at 3.7 MBq/mL, iv after 60 mins by gamma counting; details: in vivo, 1 h; procedure, shortened: as §2
[27] = test system: Intestine; assay: Biodistribution in NMRI mouse intestine at 3.7 MBq/mL, iv after 2 mins by gamma counting; details: in vivo; procedure, shortened: as §1
[28] = test system: Stomach; assay: Biodistribution in NMRI mouse stomach at 3.7 MBq/mL, iv after 60 mins by gamma counting; details: in vivo, 1 h; procedure, shortened: as §1
[29] = Biodistribution in NMRI mouse cerebrum at 3.7 MBq/mL, iv after 2 mins by gamma counting; details: in vivo; procedure, shortened: as §1
[30] = Biodistribution in NMRI mouse cerebrum at 3.7 MBq/mL, iv after 60 mins by gamma counting; details: in vivo, 1 h; procedure, shortened: as §1
[31] = Biodistribution in NMRI mouse cerebrum assessed per gram of tissue at 3.7 MBq/mL, iv after 60 mins by gamma counting; details: in vivo, 1 h; procedure, shortened: as §1
[32] = Drug level in NMRI mouse cerebrum assessed as standard uptake value at 3.7 MBq/mL, iv after 60 mins by gamma counting; details: in vivo, 1 h; procedure, shortened: as §2
[33] = test system: Cerebellum; assay: Biodistribution in NMRI mouse cerebellum at 3.7 MBq/mL, iv after 2 mins by gamma counting; details: in vivo; procedure, shortened: as §1
[34] = test system: Cerebellum; assay: Biodistribution in NMRI mouse cerebellum at 3.7 MBq/mL, iv after 60 mins by gamma counting; details: in vivo, 1 h; procedure, shortened: as §1
[35] = test system: Cerebellum; assay: Biodistribution in NMRI mouse cerebellum assessed per gram of tissue at 3.7 MBq/mL, iv after 60 mins by gamma counting; details: in vivo, 1 h; procedure, shortened: as §1
[36] = test system: Cerebellum; assay: Drug level in NMRI mouse cerebellum assessed as standard uptake value at 3.7 MBq/mL, iv after 2 mins by gamma counting; details: in vivo; procedure, shortened: as §2
[37] = test system: Cerebellum; assay: Drug level in NMRI mouse cerebellum assessed as standard uptake value at 3.7 MBq/mL, iv after 60 mins by gamma counting; details: in vivo, 1 h; procedure, shortened: as §2
[38] = test system: Blood; assay: Biodistribution in NMRI mouse blood at 3.7 MBq/mL, iv after 2 mins by gamma counting; details: in vivo; procedure, shortened: as §1
[39] = test system: Blood; assay: Biodistribution in NMRI mouse blood at 3.7 MBq/mL, iv after 60 mins by gamma counting; details: in vivo, 1 h; procedure, shortened: as §1
[40] = test system: Blood; assay: Biodistribution in NMRI mouse blood assessed per gram of tissue at 3.7 MBq/mL, iv after 2 mins by gamma counting; details: in vivo; procedure, shortened: as §1
[41] = test system: Blood; assay: Biodistribution in NMRI mouse blood assessed per gram of tissue at 3.7 MBq/mL, iv after 60 mins by gamma counting; details: in vivo, 1 h; procedure, shortened: as §1
[42] = test system: Blood; assay: Drug level in NMRI mouse blood assessed as standard uptake value at 3.7 MBq/mL, iv after 2 mins by gamma counting; details: in vivo; procedure, shortened: as §2
[43] = test system: Liver; assay: Biodistribution in NMRI mouse liver assessed per gram of tissue at 3.7 MBq/mL, iv after 2 mins by gamma counting; details: in vivo

Compound CNc1ccc2nc(-c3ccc([18F])cc3)sc2c1 has a Drug uptake [1] of 0.2%, a Drug uptake [2] of 13% and a Drug uptake [3] of 8.2%. It also gave a Drug uptake [4] of 12.6%, a Drug uptake [5] of 4.6% and an SUV [6] of 4.3. The SUV [7] was 1.6, the Drug uptake [8] was 42.4% and the Drug uptake [9] was 17.5%. It also gave an SUV [10] of 7, a Drug uptake [11] of 1.4% and a Drug uptake [12] of 0.3%. The Drug uptake [13] was 5.9%, the Drug uptake [14] was 0.9% and the SUV [15] was 0.3. It also gave a Drug uptake [16] of 1.8%, a Drug uptake [17] of 0.3% and a Drug uptake [18] of 7.3%. The Drug uptake [19] was 1.4%, the SUV [20] was 2.5 and the SUV [21] was 0.5. For the same compound, the Drug uptake [22] was 0.8%, the Drug uptake [23] was 0.2% and the Drug uptake [24] was 5.8%. The SUV [25] was 2, the SUV [26] was 0.4 and the Drug uptake [27] was 11%. It also gave a Drug uptake [28] of 1.6%, a Drug uptake [29] of 3.42% and a Drug uptake [30] of 0.44%. For the same compound, the Drug uptake [31] was 1.39%, the SUV [32] was 0.48 and the Drug uptake [33] was 1.19%. For the same compound, the Drug uptake [34] was 0.12%, the Drug uptake [35] was 1.26% and the SUV [36] was 3.97. The SUV [37] was 0.44, the Drug uptake [38] was 1.5% and the Drug uptake [39] was 2.2%. For the same compound, the Drug uptake [40] was 0.7%, the Drug uptake [41] was 0.9% and the SUV [42] was 0.2.

CN(C)c1ccc2nc(-c3ccc([18F])cc3)sc2c1 gave a Drug uptake [1] of 0.1%, a Drug uptake [2] of 7.6% and a Drug uptake [3] of 8.5%. It also gave a Drug uptake [4] of 11.7%, a Drug uptake [5] of 6.5% and an SUV [6] of 4.3. The SUV [7] was 2.4, the Drug uptake [8] was 41.9% and the Drug uptake [9] was 18.9%. It also gave a Drug uptake [43] of 18.9%, an SUV [10] of 6.8 and a Drug uptake [11] of 1.5%. It also gave a Drug uptake [12] of 0.3%, a Drug uptake [13] of 5.5% and a Drug uptake [14] of 1%. The SUV [15] was 0.4, the Drug uptake [16] was 2.2% and the Drug uptake [17] was 0.6%. It also gave a Drug uptake [18] of 8%, a Drug uptake [19] of 1.9% and an SUV [20] of 2.9. It also gave an SUV [21] of 0.7, a Drug uptake [22] of 1.2% and a Drug uptake [23] of 0.2%. It also gave a Drug uptake [24] of 7.4%, an SUV [25] of 2.7 and an SUV [26] of 0.5. The Drug uptake [27] was 10%, the Drug uptake [28] was 1.2% and the Drug uptake [29] was 2.95%. For the same compound, the Drug uptake [30] was 0.65%, the Drug uptake [31] was 1.94% and the SUV [32] was 0.72. For the same compound, the Drug uptake [33] was 0.77%, the Drug uptake [34] was 0.22% and the Drug uptake [35] was 2.24%. For the same compound, the SUV [36] was 3.35, the SUV [37] was 0.83 and the Drug uptake [38] was 2.8%. For the same compound, the Drug uptake [39] was 2.4%, the Drug uptake [40] was 1.1% and the Drug uptake [41] was 0.9%. It also gave an SUV [42] of 0.4.

With Nc1ccc2nc(-c3ccc([18F])cc3)sc2c1 the Drug uptake [1] was 0.2%, the Drug uptake [2] was 4.9% and the Drug uptake [3] was 8.3%. It also gave a Drug uptake [4] of 13.3%, a Drug uptake [5] of 1.8% and an SUV [7] of 0.6. It also gave a Drug uptake [8] of 39.8%, a Drug uptake [9] of 10.7% and a Drug uptake [43] of 20%. For the same compound, the SUV [10] was 6.4, the Drug uptake [11] was 1.4% and the Drug uptake [12] was 0.3%. It also gave a Drug uptake [13] of 6.8%, a Drug uptake [14] of 1.1% and an SUV [15] of 0.3. It also gave a Drug uptake [16] of 2%, a Drug uptake [17] of 0.3% and a Drug uptake [18] of 8.9%. The Drug uptake [19] was 1.2%, the SUV [20] was 2.8 and the SUV [21] was 0.4. The Drug uptake [22] was 0.7%, the Drug uptake [23] was 0.1% and the Drug uptake [24] was 5.9%. The SUV [25] was 1.9, the SUV [26] was 0.2 and the Drug uptake [27] was 11.1%. The Drug uptake [28] was 0.6%, the Drug uptake [29] was 4.56% and the Drug uptake [30] was 0.32%. It also gave a Drug uptake [31] of 0.97%, an SUV [32] of 0.31 and a Drug uptake [33] of 1.74%. For the same compound, the Drug uptake [34] was 0.17%, the Drug uptake [35] was 1.34% and the SUV [36] was 4.96. It also gave an SUV [37] of 0.42, a Drug uptake [38] of 5.3% and a Drug uptake [39] of 1.3%. It also gave a Drug uptake [40] of 2.4%, a Drug uptake [41] of 0.6% and an SUV [42] of 0.8.
